Results on one molecule are retold here after ChEMBL document CHEMBL4052590, “Anti-Osteoporotic Activity of Harpagoside by Upregulation of the BMP2 and Wnt Signaling Pathways in Osteoblasts and Suppression of Differentiation in Osteoclasts” (J Nat Prod, 2017).

Data set [1] concerns Mus musculus. As to the kind of experiment: Effect on C-terminal telopeptide level in serum of OVX-induced bone loss ICR mouse model at 10 mg/kg, po for 12 weeks by ELISA (reference value: 95.7 +/- 3.8 ng/ml). Format: functional.
In data set [2] the test system is Mus musculus. The experiment in a line: Anti-osteoporotic activity in ovariectomized ICR mouse assessed as increase in ratio of bone volume to tissue volume of femur at 2 to 10 mg/kg, po after 12 weeks by microcomputed tomography. It counts as functional, organism-based.
The test system of data set [3] is Mus musculus. The experiment in a line: Effect on osteocalcin level in serum of OVX-induced bone loss ICR mouse model at 5 mg/kg, po for 12 weeks by ELISA (reference value: 176.9 +/- 4.7 ng/ml). Format: functional.
Data set [4] relates to Mus musculus. As to the kind of experiment: Effect on TRAP activity in serum of OVX-induced bone loss ICR mouse model at 5 mg/kg, po for 12 weeks (reference value: 19.8 +/- 1.0 U/L). It counts as functional.
Data set [5] deals with MC3T3-E1. The experiment in a line: Antiosteoporotic activity in mouse MC3T3-E1 cells assessed as increase in alkaline phosphatase activity after 4 days using pNPP as substrate in presence of ascorbic acid and beta-glycerophosphate by colorimetric assay. It counts as functional, cell-based. An outline of the steps:
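MC3T3-E1 cells (2 × 10^4 cells/mL) in osteogenic medium (400 μM ascorbic acid, 5 mM β-glycerophosphate) with or without compound for 4 days. Fixed in 70% ethanol, lysed in Tris/0.1% Triton X-100 pH 7.5. ALP read as p-NPP to p-nitrophenol at 405 nm; protein by Bradford.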

Data set [6] deals with Mus musculus. As to the kind of experiment: Anti-osteoporotic activity in ovariectomized ICR mouse assessed as increase in trabecular thickness in femur at 2 to 10 mg/kg, po after 12 weeks by microcomputed tomography. It counts as functional, organism-based.
Data set [7] concerns Mus musculus. As to the kind of experiment: Effect on alkaline phosphatase activity in serum of OVX-induced bone loss ICR mouse model at 5 mg/kg, po for 12 weeks using p-NPP as substrate (reference value: 84.9 +/- 4.2 U/L). It counts as functional.
Data set [8] can be described thus: Cytotoxicity against mouse MC3T3-E1 cells assessed as cell viability up to 4 uM after 72 hrs by MTT assay. It counts as cell-based. The following applies: read-out: Activity. An outline of the steps:
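MC3T3-E1 cells (1 × 10^4 cells/mL) exposed to a range of concentrations for 72 h at 37 °C, 5% CO2. MTT added (500 μg/mL final) for 4 h, formazan dissolved in DMSO, A570 read. Viability given as % of solvent control; IC50 by nonlinear regression of % survival versus concentration.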

Data set [9] deals with Mus musculus. As to the kind of experiment: Effect on calcium level in serum of OVX-induced bone loss ICR mouse model at 10 mg/kg, po for 12 weeks by ELISA (reference value: 9.3 +/- 0.3 mg/dl). Format: functional.
Data set [10] has as its system MC3T3-E1. As to the kind of experiment: Downregulation of DKK1 protein expression in mouse MC3T3-E1 cells up to 4 uM after 48 hrs in presence of ascorbic acid and beta-glycerophosphate by Western blot analysis. It counts as functional, cell-based. An outline of the steps: (§1)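 MC3T3-E1 cells given 400 μM ascorbic acid plus 5 mM β-glycerophosphate, exposed to test compound or not for 48 h. Lysed in boiling SDS sample buffer, protein measured by BCA. 40−50 μg of lysate run on 8% or 10% SDS-PAGE and transferred to PVDF. Blocked in 5% milk, probed with primary antibodies for 3 h at room temperature or overnight at 4 °C, detected by ECL.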

For data set [11], the system named is Mus musculus. The experiment in a line: Effect on osteocalcin level in serum of OVX-induced bone loss ICR mouse model at 10 mg/kg, po for 12 weeks by ELISA (reference value: 176.9 +/- 4.7 ng/ml). Format: functional.
Data set [12] relates to MC3T3-E1. The experiment in a line: Upregulation of OCN protein expression in mouse MC3T3-E1 cells up to 4 uM after 48 hrs in presence of ascorbic acid and beta-glycerophosphate by Western blot analysis. It counts as functional, cell-based.
Another data set deals with Osteoclast. As to the kind of experiment: Inhibition of RANKL/M-CSF-induced osteoclast differentiation in mouse bone marrow-derived osteoclasts assessed as downregulation of TRAP protein expression up to 4 uM after 48 hrs by Western blot analysis. Format: functional, cell-based. In short, it runs like this: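 Mouse bone marrow cells were taken from 4-week-old mice and primed 24 h in 30 ng/mL M-CSF. They were then given 100 ng/mL RANKL plus 30 ng/mL M-CSF, with or without compound, for 48 h. Lysates were made in boiling SDS buffer and quantified by BCA. 40–50 μg was run on SDS-PAGE and immunoblotted on PVDF with β-actin reference and ECL read-out.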

Data set [13] has as its system MC3T3-E1. As to the kind of experiment: Antiosteoporotic activity in mouse MC3T3-E1 cells assessed as formation of mineralized nodule after 14 days in presence of ascorbic acid and beta-glycerophosphate by Alizarin red S staining-based microscopic method. Format: functional, cell-based. In short, it runs like this:
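MC3T3-E1 cells (2 × 10^4 cells/mL) in 400 μM ascorbic acid and 5 mM β-glycerophosphate, with or without compound, for 14 days. Fixed in 70% ethanol 30 min, stained 5 min with 2% Alizarin red S (pH 4.0), viewed by microscopy. Stain extracted with 10% cetylpyridinium chloride, A570 read.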

In data set [14] the test system is Mus musculus. As to the kind of experiment: Effect on calcium level in serum of OVX-induced bone loss ICR mouse model at 2 mg/kg, po for 12 weeks by ELISA (reference value: 9.3 +/- 0.3 mg/dl). Format: functional.
For data set [15], the species on record is Mus musculus. As to the kind of experiment: Activation of Wnt signaling pathway in mouse MC3T3-E1 cells assessed as increase in BMP2 protein expression up to 4 uM after 48 hrs in presence of ascorbic acid and beta-glycerophosphate by Western blot analysis. Format: cell-based. An outline of the steps: as §1
Data set [16] deals with MC3T3-E1. As to the kind of experiment: Increase in OPN mRNA expression in 2 days differentiated mouse MC3T3-E1 cells up to 4 uM after 48 hrs in presence of ascorbic acid and beta-glycerophosphate by real-time PCR analysis. Format: functional, cell-based.

Activity calls are given as the source filed them. The rule behind the calls is not given here.

In the case of `C[C@]1(OC(=O)/C=C/c2ccccc2)C[C@@H](O)[C@]2(O)C=CO[C@@H](O[C@@H]3O[C@H](CO)[C@@H](O)[C@H](O)[C@H]3O)[C@@H]21` [HARPAGOSIDE], the Activity in the data set on Mus musculus [1] was 80.7 ng/mL; in the data set on Mus musculus [3], 162.7 ng/mL; with Mus musculus [4], 8.9 U/L; in the data set on MC3T3-E1 [5], “Dose-dependent effect”; in the data set with Mus musculus [7] it was 82.6 U/L; with Mus musculus [9], 10.3 mg/dL. Further, the Activity in the data set with Mus musculus [11] is 156.9 ng/mL; in the data set on MC3T3-E1 [13], “Dose-dependent effect”; in the data set on Mus musculus [14], 9.3 mg/dL; in the data set with MC3T3-E1 [16], “Dose-dependent effect”. Also, the outcome in the data set with Mus musculus [2], in the data set on Mus musculus [6], in the data set with MC3T3-E1 [10], with MC3T3-E1 [12] and in the data set listed under Mus musculus [15] was Active. The viability at 72 h in data set [8] was > 90%. Further, in the data set on Osteoclast, the inhibition entry is “Active”.
